Measured values reported in ChEMBL document CHEMBL1212762, “In vivo activity of ceftobiprole in murine skin infections due to Staphylococcus aureus and Pseudomonas aeruginosa” (Antimicrob Agents Chemother, 2010).

Legend:
[1] = system: Pseudomonas aeruginosa; test: Antimicrobial activity against Pseudomonas aeruginosa OC 4354 infected in immunocompromized SKH1 mouse assessed as log change in bacterial colony forming unit at 100 mg/kg/day, sc; type: functional; conditions: route subcutaneous
In short: (§1)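 Female SKH1 hairless mice made neutropenic with ip cyclophosphamide (150 mg/kg 5 days and 100 mg/kg 1 day before infection). 0.2 ml s.c. Cytodex bead (0.1% vol/vol) inoculum in BHI: OC 4351 left flank, OC 4354 right flank. Drug s.c. at 1, 3, 25, 27 h postinfection. Killed at 48 h; skin homogenised in saline, plated on TSA 18 h 37°C; Δlog CFU/g versus inoculum. 5 mice/dose, run twice.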

[2] = system: Pseudomonas aeruginosa; test: Antimicrobial activity against Pseudomonas aeruginosa OC 4354 infected in immunocompromized SKH1 mouse assessed as log change in bacterial colony forming unit at 6.2 mg/kg/day, sc; type: functional; conditions: route subcutaneous; in short: as §1
[3] = system: Plasma; test: fCmax in immunocompromized SKH1 mouse plasma at 50 mg/kg, sc; type: ADME, organism-based; parameters: dose 50 mg/kg, route subcutaneous; conditions: in vivo
In short: (§2)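 Female SKH1 hairless mice, immunocompetent or cyclophosphamide-neutropenic, infected s.c. with MRSA OC 8525 or P. aeruginosa OC 4354 on the Cytodex beads (left flank), sterile beads on the right. Single dose 24 h later: s.c. at the nape, or linezolid 50 mg/kg oral. Plasma and skin (DMSO homogenate) sampled over time, HPLC with diode array.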

[4] = system: Pseudomonas aeruginosa; test: Antimicrobial activity against Pseudomonas aeruginosa OC 4354 infected in immunocompromized SKH1 mouse assessed as log change in bacterial colony forming unit at 1.6 mg/kg/day, sc; type: functional; conditions: route subcutaneous; in short: as §1
[5] = system: Pseudomonas aeruginosa; test: Antimicrobial activity against Pseudomonas aeruginosa OC 4354 infected in immunocompromized SKH1 mouse assessed as log change in bacterial colony forming unit at 25 mg/kg/day, sc; type: functional; conditions: route subcutaneous; in short: as §1
[6] = system: Plasma; test: fAUC (0-infinity) in immunocompromized SKH1 mouse plasma at 50 mg/kg, sc; type: ADME, organism-based; parameters: dose 50 mg/kg, route subcutaneous; conditions: in vivo; in short: as §2
[7] = system: Pseudomonas aeruginosa; test: Antimicrobial activity against Pseudomonas aeruginosa OC 4351 assessed as inhibition of growth by broth microdilution method; type: functional
[8] = Tmax in immunocompromized SKH1 mouse plasma at 50 mg/kg, sc; type: ADME, organism-based; parameters: dose 50 mg/kg, route subcutaneous; in short: as §2
[9] = system: Pseudomonas aeruginosa; test: Antimicrobial activity against Pseudomonas aeruginosa OC 4351 infected in immunocompromized SKH1 mouse assessed as log change in bacterial colony forming unit at 1.6 mg/kg/day, sc; type: functional; conditions: route subcutaneous; in short: as §1
[10] = system: Pseudomonas aeruginosa; test: Antimicrobial activity against Pseudomonas aeruginosa OC 4351 infected in immunocompromized SKH1 mouse assessed as log change in bacterial colony forming unit at 25 mg/kg/day, sc; type: functional; conditions: route subcutaneous; in short: as §1
[11] = system: Pseudomonas aeruginosa; test: Antimicrobial activity against Pseudomonas aeruginosa OC 4351 infected in immunocompromized SKH1 mouse assessed as log change in bacterial colony forming unit at 100 mg/kg/day, sc; type: functional; conditions: route subcutaneous; in short: as §1
[12] = system: Pseudomonas aeruginosa; test: Antimicrobial activity against Pseudomonas aeruginosa OC 4351 infected in immunocompromized SKH1 mouse assessed as log change in bacterial colony forming units at 25 mg/kg/day, sc; type: functional; conditions: route subcutaneous; in short: as §1
[13] = system: Pseudomonas aeruginosa; test: Antimicrobial activity against Pseudomonas aeruginosa OC 4354 assessed as inhibition of growth by broth microdilution method; type: functional
[14] = system: Plasma; test: fCmax in immunocompetent SKH1 mouse plasma at 50 mg/kg, po; type: ADME, organism-based; parameters: dose 50 mg/kg, route oral; conditions: in vivo; in short: as §2
[15] = Protein binding in mouse plasma; type: ADME, cell-free; conditions: read-out: PPB (converted)
[16] = system: Staphylococcus aureus; test: Antimicrobial activity against methicillin-susceptible Staphylococcus aureus Smith OC 4172 infected immunocompetent SKH1 mouse assessed as lesion volume at 1.6 mg/kg/day, sc measured after 48 hrs postinfection (reference value: 1181 mm3); conditions: route subcutaneous
[17] = system: Staphylococcus aureus; test: Antimicrobial activity against methicillin-resistant Staphylococcus aureus OC 8525 infected immunocompetent SKH1 mouse assessed as lesion volume at 100 mg/kg/day, sc measured after 48 hrs postinfection (reference value: 1535 mm3); conditions: route subcutaneous
[18] = system: Staphylococcus aureus; test: Antimicrobial activity against methicillin-susceptible Staphylococcus aureus Smith OC 4172 infected immunocompetent SKH1 mouse assessed as lesion volume at 6.2 mg/kg/day, sc measured after 48 hrs postinfection (reference value: 1181 mm3); conditions: route subcutaneous
[19] = system: Staphylococcus aureus; test: Antimicrobial activity against methicillin-resistant Staphylococcus aureus OC 8525 infected immunocompetent SKH1 mouse assessed as lesion volume at 1.6 mg/kg/day, sc measured after 48 hrs postinfection (reference value: 1535 mm3); conditions: route subcutaneous
[20] = Ratio of fAUC to MIC in Staphylococcus aureus OC 4172 infected sc dosed SKH1 mouse; type: functional
In short: (§3)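 Free-drug plasma AUC, converted from μg·min/ml to μg·h/ml, divided by the MIC of the infecting S. aureus strain.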

[21] = Ratio of fAUC to MIC in Staphylococcus aureus OC 8525 infected sc dosed SKH1 mouse; type: functional; in short: as §3
[22] = system: Staphylococcus aureus; test: Antimicrobial activity against methicillin-resistant Staphylococcus aureus OC 8525 infected immunocompetent SKH1 mouse assessed as lesion volume at 6.2 mg/kg/day, sc measured after 48 hrs postinfection (reference value: 1535 mm3); conditions: route subcutaneous
[23] = Tmax in immunocompetent SKH1 mouse plasma at 50 mg/kg, po; type: ADME, organism-based; parameters: dose 50 mg/kg, route oral; in short: as §2
[24] = system: Staphylococcus aureus; test: Antimicrobial activity against methicillin-susceptible Staphylococcus aureus Smith OC 4172 infected immunocompetent SKH1 mouse assessed as lesion volume at 25 mg/kg/day, sc measured after 48 hrs postinfection (reference value: 1181 mm3); conditions: route subcutaneous
[25] = system: Staphylococcus aureus; test: Antimicrobial activity against methicillin-resistant Staphylococcus aureus OC 8525 infected immunocompetent SKH1 mouse assessed as lesion volume at 25 mg/kg/day, sc measured after 48 hrs postinfection (reference value: 1535 mm3); conditions: route subcutaneous
[26] = Half life in immunocompetent SKH1 mouse plasma at 50 mg/kg, po; type: ADME, organism-based; parameters: dose 50 mg/kg, route oral; in short: as §2
[27] = system: Plasma; test: fAUC (0-infinity) in immunocompetent SKH1 mouse plasma at 50 mg/kg, po; type: ADME, organism-based; parameters: dose 50 mg/kg, route oral; conditions: in vivo; in short: as §2

CO/N=C(\C(=O)N[C@@H]1C(=O)N2C(C(=O)[O-])=C(C[N+]3(C)CCCC3)CS[C@H]12)c1csc(N)n1
deltalog10CFU [1]: 1.7 | deltalog10CFU [2]: 2.9 | fCmax [3]: 66 µg/mL | deltalog10CFU [4]: 1.7 | deltalog10CFU [5]: 1.7 | fAUC [6]: 1790 µg·min/mL | MIC [7]: 4 µg/mL | Tmax [8]: 7.5 min | deltalog10CFU [9]: 2.1 | deltalog10CFU [10]: 2.1 | deltalog10CFU [11]: 1 | deltalog10CFU [12]: 1.8 | MIC [13]: 32 µg/mL

CC(=O)NC[C@H]1CN(c2ccc(N3CCOCC3)c(F)c2)C(=O)O1 [LINEZOLID]
fCmax [14]: 14 µg/mL | fraction unbound [15]: 0.68 | Activity [16]: 1407 mm3 | Activity [17]: 858 mm3 | Activity [18]: 1234 mm3 | Activity [19]: 1644 mm3 | fAUC/MIC [20]: 898 | fAUC/MIC [21]: 449 | Activity [22]: 1277 mm3 | Tmax [23]: 30 min | Activity [24]: 1018 mm3 | Activity [25]: 932 mm3 | half-life [26]: 102 min | fAUC [27]: 1795 µg·min/mL
